ChEMBL document CHEMBL1155274, “Synthesis of some novel pyrazolo[3,4-b]pyridine and pyrazolo[3,4-d]pyrimidine derivatives bearing 5,6-diphenyl-1,2,4-triazine moiety as potential antimicrobial agents” (Eur J Med Chem, 2009)
In brackets after ≈: the same amount, converted by molar mass.

Tests used:
[1] = test system: Aspergillus fumigatus; test: Antimicrobial activity against Aspergillus fumigatus at 100 ug/mL after 3 to 4 days by disk diffusion method; settings: read-out: IZ
[2] = test system: Escherichia coli; test: Antimicrobial activity against Escherichia coli MTCCB 1652 at 100 ug/mL after 16 to 20 hrs by disk diffusion method; type: functional; settings: read-out: IZ
How it was run: (§1)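 Nutrient agar disc diffusion against bacterial strains, compounds in DMSO at a single test concentration. DMSO blank; tetracycline as reference drug. Plates incubated 16–20 h at 37 °C, and the inhibition zone was measured.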

[3] = test system: Alternaria alternata; test: Antimicrobial activity against Alternaria alternata at 100 ug/mL after 3 to 4 days by disk diffusion method; settings: read-out: IZ
[4] = test system: Aspergillus niger; test: Antimicrobial activity against Aspergillus niger at 100 ug/mL after 3 to 4 days by disk diffusion method; settings: read-out: IZ
[5] = test system: Staphylococcus aureus; test: Antimicrobial activity against Staphylococcus aureus MTCCB 737 at 100 ug/mL after 16 to 20 hrs by disk diffusion method; type: functional; settings: read-out: IZ
How it was run: as §1

[6] = test system: Staphylococcus epidermidis; test: Antimicrobial activity against Staphylococcus epidermidis MTCCB 1824 at 100 ug/mL after 16 to 20 hrs by disk diffusion method; type: functional; settings: read-out: IZ
How it was run: as §1

[7] = test system: Alternaria alternata; test: Antimicrobial activity against Alternaria alternata after 24 hrs by serial dilution method; type: functional
How it was run: (§2)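 Tube serial dilution in nutrient broth at compound levels of 6.25, 12.5, 25, 50 and 100. Each tube received standardized microbial suspension (10^7 cells/mL) and was incubated 24 h at 37 °C. MIC was the lowest concentration preventing growth, i.e. maintaining or reducing inoculum viability.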

[8] = test system: Staphylococcus aureus; test: Antimicrobial activity against Staphylococcus aureus MTCCB 737 after 24 hrs by serial dilution method; type: functional; settings: MTCCB 737, 24 h
How it was run: as §2

[9] = test system: Artemia salina; test: Toxicity against Artemia salina assessed as number of the nauplii died after 24 hrs; type: organism-based; settings: in vivo
How it was run: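 Artemia salina eggs were hatched in sea salt water (38 g/L) at 37 °C for 48 h with constant oxygen to give nauplii. Stocks were 10 mg per 2 mL DMSO, and five dilutions were run in triplicate with about 10 nauplii per vial. A DMSO-only vial served as control.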

[10] = test system: Aspergillus niger; test: Antimicrobial activity against Aspergillus niger after 24 hrs by serial dilution method; type: functional
How it was run: as §2

[11] = test system: Escherichia coli; test: Antimicrobial activity against Escherichia coli MTCCB 1652 after 24 hrs by serial dilution method; type: functional; settings: MTCCB 1652, 24 h
How it was run: as §2

[12] = test system: Aspergillus niger; test: Antimicrobial activity against Aspergillus niger at 30 ug/mL after 3 to 4 days by disk diffusion method; settings: read-out: IZ
[13] = test system: Aspergillus fumigatus; test: Antimicrobial activity against Aspergillus fumigatus at 30 ug/mL after 3 to 4 days by disk diffusion method; settings: read-out: IZ
[14] = test system: Alternaria alternata; test: Antimicrobial activity against Alternaria alternata at 30 ug/mL after 3 to 4 days by disk diffusion method; settings: read-out: IZ
[15] = test system: Escherichia coli; test: Antimicrobial activity against Escherichia coli MTCCB 1652 at 30 ug/mL after 16 to 20 hrs by disk diffusion method; type: functional; settings: read-out: IZ
How it was run: (§3)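 Nutrient agar disc diffusion against S. aureus MTCCB 737, S. epidermidis MTCCB 1824 and E. coli MTCCB 1652. Tetracycline served as the standard drug, and DMSO served as the blank. The inhibition zone was measured after 16–20 h at 37 °C.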

[16] = test system: Staphylococcus aureus; test: Antimicrobial activity against Staphylococcus aureus MTCCB 737 at 30 ug/mL after 16 to 20 hrs by disk diffusion method; type: functional; settings: read-out: IZ
How it was run: as §3

[17] = test system: Staphylococcus epidermidis; test: Antimicrobial activity against Staphylococcus epidermidis MTCCB 1824 at 30 ug/mL after 16 to 20 hrs by disk diffusion method; type: functional; settings: read-out: IZ
How it was run: as §3

Compound	zone of inhibition at 100 µg/mL [1] [mm]	zone of inhibition at 100 µg/mL [2] [mm]	zone of inhibition at 100 µg/mL [3] [mm]	zone of inhibition at 100 µg/mL [4] [mm]	zone of inhibition at 100 µg/mL [5] [mm]	zone of inhibition at 100 µg/mL [6] [mm]	MIC [7] [µg/mL]	MIC [8] [µg/mL]	LC50 [9] [ppm]	MIC [10] [µg/mL]	MIC [11] [µg/mL]	zone of inhibition at 30 µg/mL [12] [mm]	zone of inhibition at 30 µg/mL [13] [mm]	zone of inhibition at 30 µg/mL [14] [mm]	zone of inhibition at 30 µg/mL [15] [mm]	zone of inhibition at 30 µg/mL [16] [mm]	zone of inhibition at 30 µg/mL [17] [mm]
CSc1nn(-c2nnc(-c3ccccc3)c(-c3ccccc3)n2)c2nc(C)c3c(=O)[nH]cnc3c12	11	10	12	10	17	17											
Nc1nc(=S)[nH]c2nn(-c3nnc(-c4ccccc4)c(-c4ccccc4)n3)c(N)c12	11	13	2	7	9	11											
CSC(Nc1c(C#N)c(SC)nn1-c1nnc(-c2ccccc2)c(-c2ccccc2)n1)=C(C#N)C#N	9	11	8	6	17	21											
CSc1nn(-c2nnc(-c3ccccc3)c(-c3ccccc3)n2)c(N)c1C#N	8	3	0	6	12	7											
CSc1nn(-c2nnc(-c3ccccc3)c(-c3ccccc3)n2)c2nc(C)c(C#N)c(N)c12	6	12	5	7	19	16											
Cc1nc2c(c(=O)[nH]1)c1nnc(C)c(=O)n1n2-c1nnc(-c2ccccc2)c(-c2ccccc2)n1	19	29	16	15	28	26	50 (≈ 108 µM)	25 (≈ 53.9 µM)	6.49	25 (≈ 53.9 µM)	12.5 (≈ 27 µM)						
N#Cc1c(N)nn2c(N)c3c(nc12)n(-c1nnc(-c2ccccc2)c(-c2ccccc2)n1)n1c(=O)c2ccccc2nc31	21	20	19	19	26	23	50 (≈ 88.9 µM)	50 (≈ 88.9 µM)	1.39	> 100	> 100						
CC(=O)c1c(-c2ccccc2)nc2c3c(nn2-c2nnc(-c4ccccc4)c(-c4ccccc4)n2)N(c2ccccc2)C(C)=Nc13	3	10	9	7	18	13											
CSc1nn(-c2nnc(-c3ccccc3)c(-c3ccccc3)n2)c2nc(-c3ccccc3)c3c(C)c(C#N)c(N)nc3c12	16	19	9	11	25	22	> 100	50 (≈ 86.6 µM)	0.58	> 100	25 (≈ 43.3 µM)						
CSc1nn(-c2nnc(-c3ccccc3)c(-c3ccccc3)n2)c2nc(C)[nH]c(=O)c12	12	5	10	9	14	11											
CSc1nn(-c2nnc(-c3ccccc3)c(-c3ccccc3)n2)c2nc3c(C#N)c(N)nn3c(N)c12	22	17	16	18	24	22	25 (≈ 50.9 µM)	50 (≈ 102 µM)	2.31	25 (≈ 50.9 µM)	> 100						
Cc1nc2c(c(=O)[nH]1)c1nnc(-c3ccccc3)n1n2-c1nnc(-c2ccccc2)c(-c2ccccc2)n1	17	26	8	12	27	27	50 (≈ 100 µM)	50 (≈ 100 µM)	3.54	50 (≈ 100 µM)	25 (≈ 50.2 µM)						
Cc1nc2c(c(NN)nn2-c2nnc(-c3ccccc3)c(-c3ccccc3)n2)c(=O)[nH]1	10	8	13	11	18	10											
CSc1nn(-c2nnc(-c3ccccc3)c(-c3ccccc3)n2)c2nc(-c3ccccc3)c(C(C)=O)c(N)c12	10	13	5	4	16	18											
S=c1nc2c3c(n(-c4nnc(-c5ccccc5)c(-c5ccccc5)n4)nc3[nH]1)N=C(c1ccccc1)N2	9	9	5	11	16	13											
O=C(O)c1cc(O)c(O)c(O)c1 [GALLIC ACID]									4.53								
CC(=O)N1CCN(c2ccc(OCC3COC(Cn4ccnc4)(c4ccc(Cl)cc4Cl)O3)cc2)CC1 (configuration not stated) [KETOCONAZOLE]							6.25 (≈ 11.8 µM)			6.25 (≈ 11.8 µM)		20	18	21			
CN(C)[C@@H]1C(O)=C(C(N)=O)C(=O)[C@@]2(O)C(O)=C3C(=O)c4c(O)cccc4[C@@](C)(O)[C@H]3C[C@@H]12 [TETRACYCLINE]								6.25 (≈ 14.1 µM)			12.5 (≈ 28.1 µM)				28	30	25
BLEOMYCIN									0.41								
